Measurements from ChEMBL document CHEMBL4316604, “Discovery of Isaindigotone Derivatives as Novel Bloom's Syndrome Protein (BLM) Helicase Inhibitors That Disrupt the BLM/DNA Interactions and Regulate the Homologous Recombination Repair” (J Med Chem, 2019).
pKd: −log10 of the molar value. Activity calls are given as the source filed them.

How the values were obtained:
HCT-116 [1] = assay: Induction of apoptosis in human HCT116 cells assessed as increase in cleaved caspase 7 expression at 2 uM after 48 hrs by Western blot analysis; format: functional, cell-based
How it was run: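 HCT116 cells treated with ligand (DNA-damage proteins 24 h, apoptosis proteins 48 h), lysed in RIPA at 4 °C. 40 μg protein per lane resolved by SDS-PAGE, blotted to PVDF, probed with damage and apoptosis antibody panels; β-actin loading control; chemiluminescent detection.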

[2] = molecular target: T1, RecQ-like DNA helicase BLM (Homo sapiens, UniProt P54132); assay: Inhibition of 5'-biotin labeled duplex forked-DNA binding to BLM (unknown origin) assessed as increase in unbound DNA levels at 0.5 to 1 uM after 1 hr by filter-binding assay
T1 sequence (P54132 whole entry): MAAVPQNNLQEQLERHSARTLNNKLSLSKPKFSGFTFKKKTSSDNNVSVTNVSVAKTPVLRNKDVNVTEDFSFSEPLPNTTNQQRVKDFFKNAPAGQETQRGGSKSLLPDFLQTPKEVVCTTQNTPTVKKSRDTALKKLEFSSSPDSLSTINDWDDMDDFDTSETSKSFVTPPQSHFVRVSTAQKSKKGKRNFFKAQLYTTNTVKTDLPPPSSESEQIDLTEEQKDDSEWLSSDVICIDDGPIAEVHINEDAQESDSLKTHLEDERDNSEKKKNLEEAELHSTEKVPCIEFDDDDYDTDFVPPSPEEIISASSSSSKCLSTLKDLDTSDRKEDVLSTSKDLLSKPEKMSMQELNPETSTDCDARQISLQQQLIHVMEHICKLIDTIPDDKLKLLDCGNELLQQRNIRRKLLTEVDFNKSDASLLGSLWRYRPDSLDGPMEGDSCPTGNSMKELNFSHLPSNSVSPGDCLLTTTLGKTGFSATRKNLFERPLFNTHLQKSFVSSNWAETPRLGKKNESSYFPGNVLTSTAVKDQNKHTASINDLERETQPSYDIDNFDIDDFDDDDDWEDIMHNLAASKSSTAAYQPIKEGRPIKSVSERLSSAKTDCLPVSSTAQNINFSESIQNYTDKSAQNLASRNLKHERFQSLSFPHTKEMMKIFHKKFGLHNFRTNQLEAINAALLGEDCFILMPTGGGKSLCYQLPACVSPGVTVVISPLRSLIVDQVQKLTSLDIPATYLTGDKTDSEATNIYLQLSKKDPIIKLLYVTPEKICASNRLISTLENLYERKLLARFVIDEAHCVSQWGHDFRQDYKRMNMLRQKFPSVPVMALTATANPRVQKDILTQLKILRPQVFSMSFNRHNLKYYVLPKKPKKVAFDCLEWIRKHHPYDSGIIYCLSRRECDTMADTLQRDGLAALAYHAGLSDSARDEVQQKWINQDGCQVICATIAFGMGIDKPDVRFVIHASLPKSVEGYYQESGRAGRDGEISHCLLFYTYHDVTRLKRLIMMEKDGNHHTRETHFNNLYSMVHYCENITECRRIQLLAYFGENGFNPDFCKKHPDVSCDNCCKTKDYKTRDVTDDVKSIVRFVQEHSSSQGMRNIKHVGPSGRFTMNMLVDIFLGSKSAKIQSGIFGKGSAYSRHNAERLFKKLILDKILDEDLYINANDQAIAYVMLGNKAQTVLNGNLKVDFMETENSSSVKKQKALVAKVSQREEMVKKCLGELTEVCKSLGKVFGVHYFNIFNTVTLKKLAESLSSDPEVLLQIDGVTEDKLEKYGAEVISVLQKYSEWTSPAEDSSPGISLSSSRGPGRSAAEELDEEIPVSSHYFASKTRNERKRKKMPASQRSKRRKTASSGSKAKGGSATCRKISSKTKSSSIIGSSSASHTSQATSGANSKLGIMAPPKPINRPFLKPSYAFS
How it was run: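 BLM (100 nM) preincubated with 0.5 or 1.0 μM ligand for 1 h at 37 °C, then mixed with 8 nM biotinylated duplex forked DNA. Vacuum-filtered through nitrocellulose over nylon membranes; DNA UV-crosslinked and detected by chemiluminescence. Dot grey levels give bound (upper) vs free (lower) DNA, relative to total.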

[3] = molecular target: T1, RecQ-like DNA helicase BLM; assay: Inhibition of ATP hydrolysis activity of His-tagged BLM (unknown origin) expressed in Escherichia coli BL21 (DE3) at 1 to 10 uM
[4] = molecular target: T1, RecQ-like DNA helicase BLM; assay: Inhibition of BLM in human HCT116 cells assessed as DNA damage by measuring gammaH2AX up to 2 uM after 48 hrs by […]; format: cell-based
[5] = molecular target: T1, RecQ-like DNA helicase BLM; assay: Inhibition of BLM in human HCT116 cells assessed as induction of RAD51 foci accumulation on gamma-H2AX foci at 1 to 2 after 24 hrs by immunofluorescence assay; format: cell-based
How it was run: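 HCT116 cells treated 24 h, fixed in 4% paraformaldehyde, permeabilised with 0.5% Triton X-100, blocked in 5% goat serum. Stained with γ-H2AX and RAD51 antibodies overnight at 4 °C, Alexa 488/647 secondaries and DAPI. Imaged by confocal microscopy for foci co-localisation.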

[6] = molecular target: RecQ-like DNA helicase BLM (Homo sapiens, UniProt P54132, M1111A); assay: Binding affinity to His-tagged BLM M1111A mutant (unknown origin) expressed in Escherichia coli BL21 (DE3) by ITC assay
Chain of RecQ-like DNA helicase BLM (Homo sapiens, UniProt P54132, M1111A) (P54132 whole entry M1111A): as the sequence (P54132 whole entry) above, with M1111A counted along it
How it was run: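 ITC at 25 °C in 2 mM MgCl2, 10 mM KH2PO4, pH 7.5: ligand (0.6 mM, syringe) titrated in 10 μL injections, 300 s apart, into BLM642-1296 wild-type or point mutant, or DNA (0.04 mM, cell). His-tagged BLM from E. coli BL21(DE3), induced with […] at 16 °C for 24 h. Heats integrated, fitted to 1:1 model for KD.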

[7] = molecular target: T1, RecQ-like DNA helicase BLM; assay: Inhibition of His-tagged BLM (unknown origin) expressed in Escherichia coli BL21 (DE3) assessed as reduction in BLM helicase unwinding activity at 50 uM using 5'-biotin labeled forked-DNA as substrate after 1 hr by PAGE analysis
How it was run: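 BLM642-1296 (His-tagged, E. coli BL21(DE3)) preincubated with ligand (1.0, 10, 50 μM; ≤1% DMSO) for 1 h at 4 °C. Reaction: 8 nM annealed 5′-biotin duplex forked DNA, 32 nM BLM, 2 mM ATP, 0.1% BSA, 1 h.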

HCT-116 [8] = assay: Induction of apoptosis in human HCT116 cells assessed as apoptotic cells after 48 hrs by Hoechst/propidium iodide-staining based flow cytometry; format: functional, cell-based
HCT-116 [9] = assay: Antiproliferative activity against human HCT116 cells after 24 hrs in presence of siRNA by MTT assay; format: functional, cell-based; conditions: in the assay text read “after 48 hrs” for “after 24 hrs”
How it was run: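 HCT116 cells (5×10^3/well) grown 24 h, then exposed to 0–50 μM test agent; for knockdown, cells pre-treated with 50 nM BLM siRNA for 24 h first.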

HCT-116 [10] = assay: Induction of apoptosis in human HCT116 cells assessed as up-regulation of CHK2 phosphorylation up to 2 uM after 24 hrs by Western blot analysis

CCN(CC)CCCNc1cc2nc3n(c(=O)c2cc1F)CC/C3=C\c1ccc(C(C)C)cc1
active: Activity (HCT-116 [1]) | inhibition [2] | inhibition [4] | inhibition [5] | inhibition [7] | Activity (HCT-116 [8]) Dose-dependent effect | Activity (HCT-116 [10]) Dose-dependent effect
5.31: pKd [6]
inactive: inhibition [3] | Activity (HCT-116 [9])
